Results: ChEMBL document CHEMBL5143728, “Next-Generation Diprovocims with Potent Human and Murine TLR1/TLR2 Agonist Activity That Activate the Innate and Adaptive Immune Response” (J Med Chem, 2022)

Experiments:
Toll-like receptor 1/2 [1] = target: T1, Toll-like receptor 1/2 (Homo sapiens, UniProt O60603+Q15399); experiment: Agonist activity at TLR1/TLR2 in human THP-1 derived macrophages assessed as stimulation of TNF alpha release measured for 4 hrs by ELISA based assay; assay type: cell-based
T1 sequence (O60603 whole entry): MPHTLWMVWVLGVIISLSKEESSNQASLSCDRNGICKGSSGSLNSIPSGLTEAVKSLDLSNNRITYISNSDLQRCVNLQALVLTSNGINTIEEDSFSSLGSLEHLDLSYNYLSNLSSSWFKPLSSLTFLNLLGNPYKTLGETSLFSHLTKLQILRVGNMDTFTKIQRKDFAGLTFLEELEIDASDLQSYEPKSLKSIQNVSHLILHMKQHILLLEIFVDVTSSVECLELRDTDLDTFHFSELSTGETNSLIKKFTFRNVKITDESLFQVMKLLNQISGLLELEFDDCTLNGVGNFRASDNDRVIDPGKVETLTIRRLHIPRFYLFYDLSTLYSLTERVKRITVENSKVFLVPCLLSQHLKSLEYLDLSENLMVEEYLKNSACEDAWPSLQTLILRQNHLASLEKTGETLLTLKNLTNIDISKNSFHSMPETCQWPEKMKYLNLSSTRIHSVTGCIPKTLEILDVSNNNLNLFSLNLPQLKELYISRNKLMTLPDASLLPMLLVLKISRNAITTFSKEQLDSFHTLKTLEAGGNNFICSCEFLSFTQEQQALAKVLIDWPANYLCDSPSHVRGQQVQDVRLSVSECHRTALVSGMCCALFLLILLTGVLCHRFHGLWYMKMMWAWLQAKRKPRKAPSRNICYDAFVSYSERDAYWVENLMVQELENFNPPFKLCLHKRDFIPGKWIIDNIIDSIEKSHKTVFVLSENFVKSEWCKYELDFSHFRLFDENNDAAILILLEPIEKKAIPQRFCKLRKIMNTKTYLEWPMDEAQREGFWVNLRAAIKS
T1 sequence (Q15399 whole entry): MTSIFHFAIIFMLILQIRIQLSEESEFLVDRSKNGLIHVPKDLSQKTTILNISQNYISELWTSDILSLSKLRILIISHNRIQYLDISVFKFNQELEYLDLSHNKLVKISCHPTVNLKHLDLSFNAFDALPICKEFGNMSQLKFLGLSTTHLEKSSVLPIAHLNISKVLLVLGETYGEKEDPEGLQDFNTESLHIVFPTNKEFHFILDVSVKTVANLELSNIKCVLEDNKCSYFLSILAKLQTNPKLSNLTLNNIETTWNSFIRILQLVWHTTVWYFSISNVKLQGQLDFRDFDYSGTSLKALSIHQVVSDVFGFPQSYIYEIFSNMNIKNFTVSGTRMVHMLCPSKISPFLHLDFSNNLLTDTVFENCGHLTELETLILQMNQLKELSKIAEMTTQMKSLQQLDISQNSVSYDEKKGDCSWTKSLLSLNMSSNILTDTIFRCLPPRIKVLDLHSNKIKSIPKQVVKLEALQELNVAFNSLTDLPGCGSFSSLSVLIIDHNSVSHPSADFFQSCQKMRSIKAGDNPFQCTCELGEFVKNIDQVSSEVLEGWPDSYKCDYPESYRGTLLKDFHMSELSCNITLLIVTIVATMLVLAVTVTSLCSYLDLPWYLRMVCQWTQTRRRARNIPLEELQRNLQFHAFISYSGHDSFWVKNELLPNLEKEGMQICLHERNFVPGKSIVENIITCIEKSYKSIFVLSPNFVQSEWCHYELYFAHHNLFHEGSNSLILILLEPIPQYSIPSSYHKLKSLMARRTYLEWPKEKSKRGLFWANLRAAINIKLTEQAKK
Procedure, shortened: (§1)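 THP-1 cells differentiated with 100 nM PMA in RPMI/10% FBS for 24 h, washed, then rested 24 h in fresh medium. Seeded at 0.5 × 10⁵ cells/well and exposed to graded compound concentrations for 4 h, with final DMSO held at 0.1%. LPS served as positive control and DMSO as negative control. Supernatant human TNF-α was read by ELISA. EC50 from duplicate means.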

Toll-like receptor 1/2 [2] = target: T1, Toll-like receptor 1/2; experiment: Agonist activity at TLR1/TLR2 in human THP-1 derived macrophages assessed as stimulation of TNF alpha release measured for 4 hrs by ELISA based assay relative to diprovocim-1; assay type: cell-based; set-up: Activity: concentration or dose not given beside the values; settings: filed as agonist; procedure, shortened: as §1
Toll-like receptor 1/2 [3] = target: Toll-like receptor 1/2 (Mus musculus, UniProt Q9EPQ1+Q9QUN7); experiment: Agonist activity at TLR1/TLR2 in wild type C57BL/6J mouse macrophages assessed as stimulation of TNF alpha release measured for 4 hrs by ELISA based assay; assay type: cell-based, Macrophage
Toll-like receptor 1/2 (Mus musculus, UniProt Q9EPQ1+Q9QUN7), sequence (Q9QUN7 whole entry): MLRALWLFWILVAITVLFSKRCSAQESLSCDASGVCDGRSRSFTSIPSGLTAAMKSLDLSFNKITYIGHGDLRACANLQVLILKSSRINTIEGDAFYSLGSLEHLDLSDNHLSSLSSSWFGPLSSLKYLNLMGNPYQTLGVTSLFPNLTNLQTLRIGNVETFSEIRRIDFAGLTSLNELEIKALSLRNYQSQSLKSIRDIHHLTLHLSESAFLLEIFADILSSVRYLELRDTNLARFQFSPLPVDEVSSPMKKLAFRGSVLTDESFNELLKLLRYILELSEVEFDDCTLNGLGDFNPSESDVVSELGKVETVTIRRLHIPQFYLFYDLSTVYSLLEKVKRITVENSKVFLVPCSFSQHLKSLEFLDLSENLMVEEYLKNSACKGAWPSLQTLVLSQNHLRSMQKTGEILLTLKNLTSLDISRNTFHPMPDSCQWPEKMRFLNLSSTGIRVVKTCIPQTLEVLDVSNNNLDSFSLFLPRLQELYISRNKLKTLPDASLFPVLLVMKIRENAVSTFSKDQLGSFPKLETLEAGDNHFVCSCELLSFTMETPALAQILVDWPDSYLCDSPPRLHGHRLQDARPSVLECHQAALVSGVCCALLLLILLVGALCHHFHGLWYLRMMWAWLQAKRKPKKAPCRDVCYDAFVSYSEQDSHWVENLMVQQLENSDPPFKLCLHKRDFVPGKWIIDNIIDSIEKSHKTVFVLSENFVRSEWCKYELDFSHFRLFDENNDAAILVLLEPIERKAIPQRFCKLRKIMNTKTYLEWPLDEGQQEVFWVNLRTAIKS
Toll-like receptor 1/2 (Mus musculus, UniProt Q9EPQ1+Q9QUN7), sequence (Q9EPQ1 whole entry): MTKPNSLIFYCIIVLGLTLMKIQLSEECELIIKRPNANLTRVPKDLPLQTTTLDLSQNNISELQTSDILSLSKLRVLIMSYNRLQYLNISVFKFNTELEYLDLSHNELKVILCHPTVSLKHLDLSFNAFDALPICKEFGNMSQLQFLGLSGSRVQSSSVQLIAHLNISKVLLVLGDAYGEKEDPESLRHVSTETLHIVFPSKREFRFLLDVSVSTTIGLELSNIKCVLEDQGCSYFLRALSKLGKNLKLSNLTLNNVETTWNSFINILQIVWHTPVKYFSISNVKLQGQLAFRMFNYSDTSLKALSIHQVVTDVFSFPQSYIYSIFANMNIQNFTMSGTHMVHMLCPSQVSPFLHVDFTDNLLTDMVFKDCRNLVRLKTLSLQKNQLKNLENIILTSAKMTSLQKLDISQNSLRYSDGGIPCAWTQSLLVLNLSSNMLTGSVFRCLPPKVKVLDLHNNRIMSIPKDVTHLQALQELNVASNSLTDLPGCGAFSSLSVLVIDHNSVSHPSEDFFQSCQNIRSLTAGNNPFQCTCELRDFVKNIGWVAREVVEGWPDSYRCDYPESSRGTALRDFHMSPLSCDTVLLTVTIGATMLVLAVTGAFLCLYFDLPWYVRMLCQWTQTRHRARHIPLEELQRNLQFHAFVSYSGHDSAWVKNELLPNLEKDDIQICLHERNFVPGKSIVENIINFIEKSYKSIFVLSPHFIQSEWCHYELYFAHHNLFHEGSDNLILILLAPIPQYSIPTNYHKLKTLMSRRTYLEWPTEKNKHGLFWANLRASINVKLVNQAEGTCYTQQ
Procedure, shortened: (§2)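 Thioglycolate-elicited peritoneal macrophages from wild type C57BL/6J mice, harvested by PBS lavage 4 d after i.p. 4% thioglycolate. Cultured in DMEM/10% FBS at 37 °C, 5% CO2, seeded at 1 × 10⁵ cells/well and exposed to graded compound concentrations for 4 h, with final DMSO ≤0.5% held constant. LPS served as positive control. Supernatant mouse TNF-α was read by ELISA. EC50 from duplicate means.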

[4] = target: Toll-like receptor 1/2 (Mus musculus) (UniProt Q9QUN7+Q9EPQ1); experiment: Agonist activity at TLR1/TLR2 in wild type C57BL/6J mouse macrophages assessed as stimulation of TNF alpha release measured for 4 hrs by ELISA based assay relative to diprovocim-1; assay type: cell-based; set-up: Activity: concentration or dose not given beside the values; settings: Macrophage, filed as agonist; procedure, shortened: as §2

| SMILES | EC50 (Toll-like receptor 1/2 [1]) | Emax (Toll-like receptor 1/2 [2]) | EC50 (Toll-like receptor 1/2 [3]) | Emax [4] | Activity (Toll-like receptor 1/2 [2]) | Activity [4] |
| --- | --- | --- | --- | --- | --- | --- |
| CCCCCCCCCCCCNC(=O)[C@@H]1CN(C(=O)c2ccc(C(=O)N3C[C@@H](C(=O)N[C@H]4C[C@@H]4c4ccccc4)[C@H](C(=O)N[C@H]4C[C@@H]4c4ccccc4)C3)cc2)C[C@H]1C(=O)N[C@H]1C[C@@H]1c1ccccc1 | 0.1 nM | 110% | 2.1 nM | 100% | – | – |
| CCCCCCCCCCCCCCCCNC(=O)[C@@H]1CN(C(=O)c2ccc(C(=O)N3C[C@@H](C(=O)N[C@H]4C[C@@H]4c4ccccc4)[C@H](C(=O)N[C@H]4C[C@@H]4c4ccccc4)C3)cc2)C[C@H]1C(=O)N[C@H]1C[C@@H]1c1ccccc1 | 0.5 nM | 110% | 2.6 nM | 75% | – | – |
| CCCCCCCCNC(=O)[C@@H]1CN(C(=O)c2ccc(C(=O)N3C[C@@H](C(=O)N[C@H]4C[C@@H]4c4ccccc4)[C@H](C(=O)N[C@H]4C[C@@H]4c4ccccc4)C3)cc2)C[C@H]1C(=O)N[C@H]1C[C@@H]1c1ccccc1 | 0.33 nM | 100% | 540 nM | 240% | – | – |
| COC(=O)CCCCCCCNC(=O)[C@@H]1CN(C(=O)c2ccc(C(=O)N3C[C@@H](C(=O)N[C@H]4C[C@@H]4c4ccccc4)[C@H](C(=O)N[C@H]4C[C@@H]4c4ccccc4)C3)cc2)C[C@H]1C(=O)N[C@H]1C[C@@H]1c1ccccc1 | 3.8 nM | – | 240 nM | – | – | – |
| COC(=O)CCOCCOCCOCCNC(=O)[C@@H]1CN(C(=O)c2ccc(C(=O)N3C[C@@H](C(=O)N[C@H]4C[C@@H]4c4ccccc4)[C@H](C(=O)N[C@H]4C[C@@H]4c4ccccc4)C3)cc2)C[C@H]1C(=O)N[C@H]1C[C@@H]1c1ccccc1 | – | – | > 500 nM | – | 110% | – |
| COC(=O)CCCCCCCCCCCNC(=O)[C@@H]1CN(C(=O)c2ccc(C(=O)N3C[C@@H](C(=O)N[C@H]4C[C@@H]4c4ccccc4)[C@H](C(=O)N[C@H]4C[C@@H]4c4ccccc4)C3)cc2)C[C@H]1C(=O)N[C@H]1C[C@@H]1c1ccccc1 | 0.2 nM | – | – | – | 100% | 100% |
| CCCCCCNC(=O)[C@@H]1CN(C(=O)c2ccc(C(=O)N3C[C@@H](C(=O)N[C@H]4C[C@@H]4c4ccccc4)[C@H](C(=O)N[C@H]4C[C@@H]4c4ccccc4)C3)cc2)C[C@H]1C(=O)N[C@H]1C[C@@H]1c1ccccc1 | 0.25 nM | 100% | 80 nM | 150% | – | – |
| CCCCNC(=O)[C@@H]1CN(C(=O)c2ccc(C(=O)N3C[C@@H](C(=O)N[C@H]4C[C@@H]4c4ccccc4)[C@H](C(=O)N[C@H]4C[C@@H]4c4ccccc4)C3)cc2)C[C@H]1C(=O)N[C@H]1C[C@@H]1c1ccccc1 | 2 nM | 120% | 30 nM | 150% | – | – |
| CC(C)(C)OC(=O)CCOCCOCCOCCNC(=O)[C@@H]1CN(C(=O)c2ccc(C(=O)N3C[C@@H](C(=O)N[C@H]4C[C@@H]4c4ccccc4)[C@H](C(=O)N[C@H]4C[C@@H]4c4ccccc4)C3)cc2)C[C@H]1C(=O)N[C@H]1C[C@@H]1c1ccccc1 | – | – | 500 nM | – | – | – |
| COC(=O)CCCCCCCCCNC(=O)[C@@H]1CN(C(=O)c2ccc(C(=O)N3C[C@@H](C(=O)N[C@H]4C[C@@H]4c4ccccc4)[C@H](C(=O)N[C@H]4C[C@@H]4c4ccccc4)C3)cc2)C[C@H]1C(=O)N[C@H]1C[C@@H]1c1ccccc1 | 0.37 nM | – | 17 nM | – | – | – |
| CCCCCCCCCCCCCCNC(=O)[C@@H]1CN(C(=O)c2ccc(C(=O)N3C[C@@H](C(=O)N[C@H]4C[C@@H]4c4ccccc4)[C@H](C(=O)N[C@H]4C[C@@H]4c4ccccc4)C3)cc2)C[C@H]1C(=O)N[C@H]1C[C@@H]1c1ccccc1 | 0.1 nM | 150% | 1.1 nM | 100% | – | – |
| O=C(O)[C@@H]1CN(C(=O)c2ccc(C(=O)N3C[C@@H](C(=O)N[C@H]4C[C@@H]4c4ccccc4)[C@H](C(=O)N[C@H]4C[C@@H]4c4ccccc4)C3)cc2)C[C@H]1C(=O)N[C@H]1C[C@@H]1c1ccccc1 | 200 nM | – | > 5000 nM | – | 110% | – |
| O=C(NCCCCCCCCCCO)[C@@H]1CN(C(=O)c2ccc(C(=O)N3C[C@@H](C(=O)N[C@H]4C[C@@H]4c4ccccc4)[C@H](C(=O)N[C@H]4C[C@@H]4c4ccccc4)C3)cc2)C[C@H]1C(=O)N[C@H]1C[C@@H]1c1ccccc1 | 0.5 nM | – | 50 nM | – | – | – |
| O=C(O)/C=C/C(=O)NCC(=O)OCCCCCCCCCCCCNC(=O)[C@@H]1CN(C(=O)c2ccc(C(=O)N3C[C@@H](C(=O)N[C@H]4C[C@@H]4c4ccccc4)[C@H](C(=O)N[C@H]4C[C@@H]4c4ccccc4)C3)cc2)C[C@H]1C(=O)N[C@H]1C[C@@H]1c1ccccc1 | – | – | – | – | 100% | 60% |
| CC(C)(C)OC(=O)CNC(=O)CCCCCCCCCCCNC(=O)[C@@H]1CN(C(=O)c2ccc(C(=O)N3C[C@@H](C(=O)N[C@H]4C[C@@H]4c4ccccc4)[C@H](C(=O)N[C@H]4C[C@@H]4c4ccccc4)C3)cc2)C[C@H]1C(=O)N[C@H]1C[C@@H]1c1ccccc1 | – | – | – | – | 100% | 70% |
| C#CCN(C)CC(=O)OCCCCCCCCCCCCNC(=O)[C@@H]1CN(C(=O)c2ccc(C(=O)N3C[C@@H](C(=O)N[C@H]4C[C@@H]4c4ccccc4)[C@H](C(=O)N[C@H]4C[C@@H]4c4ccccc4)C3)cc2)C[C@H]1C(=O)N[C@H]1C[C@@H]1c1ccccc1 | – | – | – | – | 40% | 100% |
| O=C(CNC(=O)c1ccc(C(=O)O)cc1)OCCCCCCCCCCCCNC(=O)[C@@H]1CN(C(=O)c2ccc(C(=O)N3C[C@@H](C(=O)N[C@H]4C[C@@H]4c4ccccc4)[C@H](C(=O)N[C@H]4C[C@@H]4c4ccccc4)C3)cc2)C[C@H]1C(=O)N[C@H]1C[C@@H]1c1ccccc1 | – | – | – | – | 100% | 60% |
| CC(C)(C)OC(=O)N[C@@H](CSCc1ccccc1)C(=O)OCCCCCCCCCCCCNC(=O)[C@@H]1CN(C(=O)c2ccc(C(=O)N3C[C@@H](C(=O)N[C@H]4C[C@@H]4c4ccccc4)[C@H](C(=O)N[C@H]4C[C@@H]4c4ccccc4)C3)cc2)C[C@H]1C(=O)N[C@H]1C[C@@H]1c1ccccc1 | – | – | – | – | 100% | 200% |
| CC(C)(C)OC(=O)c1ccc(C(=O)OCCCCCCCCCCCCNC(=O)[C@@H]2CN(C(=O)c3ccc(C(=O)N4C[C@@H](C(=O)N[C@H]5C[C@@H]5c5ccccc5)[C@H](C(=O)N[C@H]5C[C@@H]5c5ccccc5)C4)cc3)C[C@H]2C(=O)N[C@H]2C[C@@H]2c2ccccc2)cc1 | – | – | – | – | 90% | 190% |
| NCCCCCCCCCCCCNC(=O)[C@@H]1CN(C(=O)c2ccc(C(=O)N3C[C@@H](C(=O)N[C@H]4C[C@@H]4c4ccccc4)[C@H](C(=O)N[C@H]4C[C@@H]4c4ccccc4)C3)cc2)C[C@H]1C(=O)N[C@H]1C[C@@H]1c1ccccc1 | – | – | – | – | 140% | 130% |
| CC(C)(C)OC(=O)Nc1ccc(C(=O)OCCCCCCCCCCCCNC(=O)[C@@H]2CN(C(=O)c3ccc(C(=O)N4C[C@@H](C(=O)N[C@H]5C[C@@H]5c5ccccc5)[C@H](C(=O)N[C@H]5C[C@@H]5c5ccccc5)C4)cc3)C[C@H]2C(=O)N[C@H]2C[C@@H]2c2ccccc2)cc1 | – | – | – | – | 90% | 540% |
| O=C(CNC(=O)C(=O)O)OCCCCCCCCCCCCNC(=O)[C@@H]1CN(C(=O)c2ccc(C(=O)N3C[C@@H](C(=O)N[C@H]4C[C@@H]4c4ccccc4)[C@H](C(=O)N[C@H]4C[C@@H]4c4ccccc4)C3)cc2)C[C@H]1C(=O)N[C@H]1C[C@@H]1c1ccccc1 | – | – | – | – | 120% | 250% |
| CC(C)(C)OC(=O)NCC(=O)NCCCCCCCCCCCCNC(=O)[C@@H]1CN(C(=O)c2ccc(C(=O)N3C[C@@H](C(=O)N[C@H]4C[C@@H]4c4ccccc4)[C@H](C(=O)N[C@H]4C[C@@H]4c4ccccc4)C3)cc2)C[C@H]1C(=O)N[C@H]1C[C@@H]1c1ccccc1 | – | – | – | – | 90% | 90% |
